Laboratory results as given in ChEMBL document CHEMBL3616379, “From carbohydrates to drug-like fragments: Rational development of novel α-amylase inhibitors” (Bioorg Med Chem, 2015).
Active and inactive are the calls of the source. The calls are words filed in the database; no cut-off is given here.

How the values were obtained:
Alpha amylase = target: T1, Alpha amylase (Homo sapiens, UniProt P0DUB6); experiment: (§1) Inhibition of alpha-amylase (unknown origin) relative to control
T1 sequence (P0DUB6 whole entry): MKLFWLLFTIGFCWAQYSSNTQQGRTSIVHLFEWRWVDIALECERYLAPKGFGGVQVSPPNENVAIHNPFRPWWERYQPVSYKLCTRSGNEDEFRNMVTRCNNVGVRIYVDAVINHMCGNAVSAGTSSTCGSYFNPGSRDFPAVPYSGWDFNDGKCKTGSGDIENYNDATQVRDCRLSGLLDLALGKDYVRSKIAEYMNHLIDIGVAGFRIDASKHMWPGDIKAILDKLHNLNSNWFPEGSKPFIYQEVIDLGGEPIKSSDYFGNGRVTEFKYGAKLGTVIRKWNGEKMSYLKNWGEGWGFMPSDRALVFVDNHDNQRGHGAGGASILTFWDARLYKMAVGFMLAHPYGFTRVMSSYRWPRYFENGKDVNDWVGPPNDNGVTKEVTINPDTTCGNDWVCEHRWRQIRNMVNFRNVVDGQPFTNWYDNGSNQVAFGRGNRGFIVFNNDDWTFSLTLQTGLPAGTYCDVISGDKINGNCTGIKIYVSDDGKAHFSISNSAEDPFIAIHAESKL

Alpha-amylase 1A = target: T2, Alpha-amylase 1A (Homo sapiens, UniProt P0DUB6); experiment: Inhibition of human salivary alpha-amylase using GalG2CNP as substrate by UV-Vis spectrophotometric analysis
T2 sequence (P0DUB6 whole entry): T1 sequence (P0DUB6 whole entry)

Pancreatic alpha-amylase [1] = target: T3, Pancreatic alpha-amylase (Homo sapiens, UniProt P04746); experiment: Inhibition of human pancreatic alpha-amylase expressed in Pichia pastoris using amylase as substrate preincubated with substrate for 10 mins followed by protein addition measured every 5 mins by Dixon plot analysis
T3 sequence (P04746 whole entry): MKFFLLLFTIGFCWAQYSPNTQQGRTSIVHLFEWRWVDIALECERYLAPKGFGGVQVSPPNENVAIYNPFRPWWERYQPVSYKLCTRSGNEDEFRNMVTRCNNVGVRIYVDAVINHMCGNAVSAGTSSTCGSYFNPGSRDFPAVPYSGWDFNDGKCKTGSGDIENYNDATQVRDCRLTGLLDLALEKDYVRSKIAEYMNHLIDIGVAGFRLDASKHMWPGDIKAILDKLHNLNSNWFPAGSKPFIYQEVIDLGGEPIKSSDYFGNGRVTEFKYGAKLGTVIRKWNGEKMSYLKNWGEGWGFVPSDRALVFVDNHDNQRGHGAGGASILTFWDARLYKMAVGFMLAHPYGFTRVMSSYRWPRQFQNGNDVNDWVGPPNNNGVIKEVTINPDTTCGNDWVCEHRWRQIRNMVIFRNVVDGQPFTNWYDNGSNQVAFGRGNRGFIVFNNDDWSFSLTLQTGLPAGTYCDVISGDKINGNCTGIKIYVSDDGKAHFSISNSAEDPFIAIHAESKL

Pancreatic alpha-amylase [2] = target: T3, Pancreatic alpha-amylase; experiment: Inhibition of human pancreatic alpha-amylase
[3] = target: Alpha amylase (Homo sapiens) (UniProt P0DUB6); experiment: as §1; parameters: concentration or dose not given beside the values; settings: concentration not given here
[4] = target: T4, Alpha-amylase 1A (Homo sapiens) (UniProt P0DUB6); experiment: Potency index, ratio of BAS 04880564 IC50 to compound IC50 for human salivary alpha-amylase
T4 sequence (whole entry): T1 sequence (P0DUB6 whole entry)

[5] = target: T4, Alpha-amylase 1A (Homo sapiens); experiment: Competitive inhibition of human salivary alpha-amylase using GalG2CNP as substrate by Lineweaver-Burk plot analysis
Method in brief: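 Inhibition mode assigned from Lineweaver-Burk plots. Human salivary α-amylase (2 nM) started reactions containing GalG2CNP (0.75–4 mM) and inhibitor in DMSO, in 50 mM MES pH 6.0 with 5 mM Ca(OAc)2, 51.5 mM NaCl, 152 mM NaN3 at 37°C. Rates from continuous 400 nm absorbance of released CNP.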

SMILES	IC50 (Alpha amylase)	IC50 (Alpha-amylase 1A; read-out: IC50)	also measured
O=C1C[C@@H](c2ccc(O)cc2)Oc2cc(O)cc(O)c21 [NARINGENIN]	1800 µM	–	–
O=c1ccc2cc(O[C@@H]3O[C@H](CO)[C@@H](O)[C@H](O)[C@H]3O)c(O)cc2o1 [ESCULIN]	1670 µM	–	–
CC1OC(OC2C(CO)OC(OC3C(CO)OC(O)C(O)C3O)C(O)C2O)C(O)C(O)C1NC1C=C(CO)C(OC2OC(CO)C(OC3OC(CO)C(O)C(O)C3O)C(O)C2O)C(O)C1O (stereo not given)	–	–	Ki (Pancreatic alpha-amylase [1]): 1.25 µM
CC1OC(OC2C(CO)OC(OCC3OC(O)C(O)C(O)C3O)C(O)C2O)C(O)C(O)C1NC1C=C(CO)C(OC2OC(CO)C(OC3OC(CO)C(O)C(O)C3O)C(O)C2O)C(O)C1O (stereo not given)	–	–	Ki (Pancreatic alpha-amylase [2]): 0.012 µM
Oc1ccc(Nc2nc(-c3ccc(O)cc3)cs2)cc1	–	492 µM	–
C[C@H]1O[C@H](O[C@H]2[C@H](O)[C@@H](O)[C@@H](O[C@H]3[C@H](O)[C@@H](O)[C@@H](O[C@H]4[C@H](O)[C@@H](O)[C@@H](O[C@H]5[C@H](O)[C@@H](O)[C@@H](O)O[C@@H]5CO)O[C@@H]4CO)O[C@@H]3CO)O[C@@H]2CO)[C@H](O)[C@@H](O)[C@@H]1N[C@H]1C=C(CO)[C@@H](O[C@H]2O[C@H](CO)[C@@H](O[C@H]3O[C@H](C)[C@@H](N[C@H]4C=C(CO)[C@@H](O)[C@H](O)[C@H]4O)[C@H](O)[C@H]3O)[C@H](O)[C@H]2O)[C@H](O)[C@H]1O	–	–	Ki (Pancreatic alpha-amylase [1]): 0.0147 µM
Cc1[nH]nc(-c2ccc(O)cc2O)c1Oc1ccc(C(=O)O)cc1	–	4000 µM	–
COc1cc2ccc(=O)oc2cc1O [SCOPOLETIN]	1300 µM	–	–
O=c1ccc2cc(O)c(O)cc2o1	–	–	inhibition [3]: 17.4%
COc1ccc(CCC(=O)O)cc1OC	> 12000 µM	–	–
COc1cc(Br)cc(/C=C2/SC(Nc3cccc(C(=O)O)c3)=NC2=O)c1O	–	260 µM	Ratio IC50 [4]: 0.53
O=C(O)c1ccc(Nc2nc(-c3ccc(O)cc3O)cs2)cc1	–	680 µM	–
Nc1ccc(Nc2nc(-c3ccc(Cl)cc3Cl)cs2)cc1	–	270 µM	Ratio IC50 [4]: 0.51
Oc1cc(O)c2c(c1)O[C@@H](c1ccc(O)c(O)c1)[C@H](O)C2	–	–	inhibition [3]: 16%
C[C@@H]1O[C@@H](O[C@H]2[C@H](Oc3cc(O)c4c(c3)O[C@H](c3ccc(O)cc3)CC4=O)O[C@H](CO)[C@@H](O)[C@@H]2O)[C@H](O)[C@H](O)[C@H]1O	–	–	inhibition [3]: 0%
COc1cc(/C=C/C(=O)O)ccc1O [FERULATE]	> 5000 µM	–	–
CC(=O)N1CCN(C2=NC(=O)/C(=C\c3ccccc3O)S2)CC1	–	700 µM	–
O=c1c(O[C@@H]2O[C@H](CO)[C@@H](O)[C@H](O)[C@H]2O)c(-c2ccc(O)c(O)c2)oc2cc(O)cc(O)c12	–	–	inhibition [3]: 12.2%
O=C(O)CCc1ccc(O)c(O)c1 [DIHYDROCAFFEIC ACID]	> 14000 µM	–	–
O=C(O)c1ccc(Nc2nc(-c3ccc(O)cc3O)cs2)cc1O	–	642 µM	–
Cc1ccc(O)c(Cc2cc(C)cc(Cc3cc(C)ccc3O)c2O)c1	–	200 µM	Inhibition mode [5]: Active

SMILES	IC50 (Alpha amylase)	IC50 (Alpha-amylase 1A; read-out: IC50)	also measured
O=c1cc(-c2ccc(O)cc2)oc2cc(O)cc(O)c12	–	–	inhibition [3]: 12.4%
Oc1ccc(Nc2nc(-c3ccccc3)cs2)cc1	–	1270 µM	–
OC[C@H]1O[C@@H](Oc2ccc(O)cc2)[C@H](O)[C@@H](O)[C@@H]1O	–	–	inhibition [3]: 30%
O=C1S/C(=C\c2cc(Cl)ccc2O)C(=O)N1Cc1cccc([N+](=O)[O-])c1	–	50 µM	Inhibition mode [5]: Active; Ratio IC50 [4]: 2.76
COc1ccc(Nc2nc(-c3ccccc3O)cs2)cc1	–	40 µM	Ratio IC50 [4]: 3.45
C[C@@H]1O[C@@H](OC[C@H]2O[C@@H](Oc3c(-c4ccc(O)c(O)c4)oc4cc(O)cc(O)c4c3=O)[C@H](O)[C@@H](O)[C@@H]2O)[C@H](O)[C@H](O)[C@H]1O	–	–	inhibition [3]: 20.1%
C[C@H]1O[C@H](O[C@H]2[C@H](O)[C@@H](O)[C@@H](O[C@H]3[C@H](O)[C@@H](O)[C@@H](O[C@H]4[C@H](O)[C@@H](O)[C@@H](O[C@H]5[C@H](O)[C@@H](O)[C@@H](O)O[C@@H]5CO)O[C@@H]4CO)O[C@@H]3CO)O[C@@H]2CO)[C@H](O)[C@@H](O)[C@@H]1N[C@H]1C=C(CO)[C@@H](O[C@H]2O[C@H](CO)[C@@H](O[C@H]3O[C@H](C)[C@@H](N[C@H]4C=C(CO)[C@@H](O[C@H]5O[C@H](CO)[C@@H](O[C@H]6O[C@H](C)[C@@H](N[C@H]7C=C(CO)[C@@H](O)[C@H](O)[C@H]7O)[C@H](O)[C@H]6O)[C@H](O)[C@H]5O)[C@H](O)[C@H]4O)[C@H](O)[C@H]3O)[C@H](O)[C@H]2O)[C@H](O)[C@H]1O	–	–	Ki (Pancreatic alpha-amylase [1]): 0.0143 µM
Oc1cc(O)c2cc(O)c(-c3ccc(O)c(O)c3)[o+]c2c1	–	–	inhibition [3]: 12%
Cc1cc(C=O)c(O)c(/C=N/N=C(/N/N=C/c2cc(C)cc(C=O)c2O)SCc2ccccc2)c1	–	–	IC50 (Alpha-amylase 1A): ND(Insoluble)
Oc1ccc(Nc2nc(-c3ccc(Cl)cc3)cs2)cc1	–	1040 µM	–
O=c1cc(-c2ccccc2)oc2cc(O)cc(O)c12	–	–	inhibition [3]: 5%
O=C(O)c1ccc(O)c(O)c1 [PROTOCATECHUIC ACID]	> 10000 µM	–	–
COc1cc(/C=C/C(=O)O)cc(OC)c1O [SINAPINATE]	> 6500 µM	–	–
O=C(O)/C=C/c1ccc(O)c(O)c1 [CAFFEIC ACID]	4800 µM	–	–
C[C@@H]1O[C@@H](Oc2c(-c3ccc(O)c(O)c3)oc3cc(O)cc(O)c3c2=O)[C@H](O)[C@H](O)[C@H]1O	–	–	inhibition [3]: 37.6%
Cc1ccc(-c2csc(Nc3ccc(O)cc3)n2)cc1	–	735 µM	–
Oc1ccc(Nc2nc(-c3ccc(O)cc3O)cs2)cc1	–	138 µM	Inhibition mode [5]: Active
C[C@H]1O[C@H](O[C@H]2[C@H](O)[C@@H](O)[C@@H](O[C@H]3[C@H](O)[C@@H](O)[C@@H](O[C@H]4[C@H](O)[C@@H](O)[C@@H](O[C@H]5[C@H](O)[C@@H](O)[C@@H](O)O[C@@H]5CO)O[C@@H]4CO)O[C@@H]3CO)O[C@@H]2CO)[C@H](O)[C@@H](O)[C@@H]1N[C@H]1C=C(CO)[C@@H](O[C@H]2O[C@H](CO)[C@@H](O[C@H]3O[C@H](C)[C@@H](N[C@H]4C=C(CO)[C@@H](O[C@H]5O[C@H](CO)[C@@H](O[C@H]6O[C@H](C)[C@@H](N[C@H]7C=C(CO)[C@@H](O[C@H]8O[C@H](CO)[C@@H](O[C@H]9O[C@H](C)[C@@H](N[C@H]%10C=C(CO)[C@@H](O)[C@H](O)[C@H]%10O)[C@H](O)[C@H]9O)[C@H](O)[C@H]8O)[C@H](O)[C@H]7O)[C@H](O)[C@H]6O)[C@H](O)[C@H]5O)[C@H](O)[C@H]4O)[C@H](O)[C@H]3O)[C@H](O)[C@H]2O)[C@H](O)[C@H]1O	–	–	Ki (Pancreatic alpha-amylase [1]): 0.0416 µM
O=C(O)c1cccc(N2C(=O)/C(=C/c3ccccc3O)SC2=S)c1	–	62 µM	Ratio IC50 [4]: 2.22
O=C(O)c1cccc(O)c1O [2,3-DIHYDROXYBENZOIC ACID]	> 7000 µM	–	–

Further lines, with some results ahead:

IC50 (Alpha amylase)	IC50 (Alpha-amylase 1A; read-out: IC50)	SMILES	also measured
–	4000 µM	CCc1cc(-c2n[nH]c(C(=O)O)c2-c2ccc3c(c2)OCO3)c(O)cc1O	–
–	330 µM	COc1cccc(NC(=N)Nc2nc(O)cc(CSc3ccccn3)n2)c1	–
3500 µM	–	Oc1cc(O)c2c(c1)O[C@H](c1ccc(O)c(O)c1)[C@H](O)C2 [(-)-EPICATECHIN]	–
–	850 µM	C/C(=N\NC(=O)CCC(=O)Nc1ccccc1C)c1ccc(O)cc1O	–
> 2000 µM	–	O=C(/C=C/c1ccc(O)c(O)c1)O[C@@H]1C[C@@](OC(=O)/C=C/c2ccc(O)c(O)c2)(C(=O)O)C[C@@H](O)[C@@H]1O [CYNARIN]	–
280 µM	–	O=c1cc(-c2ccc(O)c(O)c2)oc2cc(O[C@@H]3O[C@H](CO)[C@@H](O)[C@H](O)[C@H]3O)cc(O)c12 [GALUTEOLIN]	–
1400 µM	–	O=C(/C=C/c1ccc(O)c(O)c1)O[C@H](Cc1ccc(O)c(O)c1)C(=O)O [ROSMARINIC ACID]	–
13000 µM	–	O=C(O)[C@]1(O)C[C@@H](O)[C@@H](O)[C@H](O)C1 [QUINIC ACID]	–
–	300 µM	COc1cccc(C2NC(c3cccc(OC)c3O)C([N+](=O)[O-])C(C)(C)C2[N+](=O)[O-])c1O (stereo not given)	–
–	1000 µM	CC(O)CNCCNCc1ccc(-c2ccccc2F)o1 (stereo not given)	–
390 µM	–	O=C(/C=C/c1ccc(O)c(O)c1)O[C@@H]1C[C@](O)(C(=O)O)C[C@@H](OC(=O)/C=C/c2ccc(O)c(O)c2)[C@H]1O	–
